These results are taken from the RNAGym collection of RNA variant scans (doi:10.1126/science.aae0568).

B1: tRNA (parent)
chain: GUUCCGUUGGCGUAAUGGUAACGCGUCUCCCUCCUAAGGAGAAGACUGCGGGUUCGAGUCCCGUACGGAACG

This sample holds only a part of the variants without activity. Bounds are passed on as bounds.

Variants of B1 are the subject of the series. Description: yeast fitness relative to wild type (ratio to wild type); higher = fitter; tRNA-Arg(CCU), competitive growth, 37 C, YPD. A digest of the protocol:
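Gene amplicons from the start population and from each of six end populations were read by 100-nucleotide paired-end sequencing. Those end populations came from pooled Saccharomyces cerevisiae strains carrying tRNA-Arg(CCU) gene variants at the native locus, competed in YPD at 37°C for 24 hours. Fitness relative to wild type was worked out from changes in genotype frequencies. Genotypes needed ≥ 100 starting reads, and estimates < 0.5 were set to 0.5.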
For the variant GUACCGUUGGCAUAAUGGUAACGUGUCUCCCUCCUAAGGAGAAGUCUGCGGGUUCGAGUCCCGUACGGAACG [U3A G12A C24U A45U], the yeast fitness was no more than 0.5.
Regarding GUACCGCUGGUGCAAUGGUAACGCGUCUCCAUCCUAAGGAGAAGACUGCGGGUUCGAGUCCCGUACGGAACG [U3A U7C C11U U13C C31A], the yeast fitness was no more than 0.5.
Next, GUACCGUUGGCCCAAUGGUAACGCGUCUCCCUCCUAAGGAGAAGACUGUGGGUUCCAGUCCCGUACGGAACG [U3A G12C U13C C49U G56C]: no more than 0.5; GUACCGUUGGCGUAACGGCAACGCGUCUCCCUCCUAAGGAGAAGAUUGCGGGUUCGAGUCCCGUACGGAACG [U3A U16C U19C C46U]: no more than 0.5.
Next, GUACCGUUGCCGUAAUGGUAACGCGUCUCCCUCCUUAGGCGAAGACUGCGGGUUCGCGUCCCGUACGGAACG [U3A G10C A36U A40C A57C]: no more than 0.5; GUACCGUUAGCGUAAUGGAAACGCGUCUCCCUCCUAAGGAGAACACUGCGGGUUCGAGUCCCGUACGCAACG [U3A G9A U19A G44C G68C]: no more than 0.5.
Next, GUACCGUUGGCGUAACGGUAACGCGUCUCCCUGCUAAGGAGAAGACUGCGGGUUCGAGUCCCGUAGGGAACG [U3A U16C C33G C66G]: 0.664; GUACCGUUGGCGGAAUGGUAACGCGUCUCCCUCCUAAGGAGAAGACCGCGGGUUCGAGUCCCGUACGGACCG [U3A U13G U47C A70C]: no more than 0.5.
Regarding GUACCGUUGACGUAAUGGUAACGCGUCUCCCGCCUAAGGAGAAGACUGCGGGUUCGAGUCCCGUAAGGAACG [U3A G10A U32G C66A], the yeast fitness is no more than 0.5.
Next, GUACCGUUGGCGUAAUGGUAACGCGUCUCCCUCCUAAGGAGAAGACUCCGGGUUCGAGCCCCGUACGGAACG [U3A G48C U59C]: 0.537.
With GUACCGUUGGCGUAAUGGUAACGCGUCUCCCUCCUAAGGAGAAGACUGCGAGUUCGAGUCCCGUGCGGUACG [U3A G51A A65G A69U], the yeast fitness stood at 1.03.
Next, GUACCGUUGGCAUAAUGGUAACGCGUCUGCCUCCUAAGAAGAAGACUGCGGGUUCGAGUCCCGUAGGGAACG [U3A G12A C29G G39A C66G]: no more than 0.5; GUACCGUUAGCGUAAUGGUAACGCGUCUCCCUCCUAAGGAGAAGACUGCGGGUUCGAGUCCGGUAGGGAACG [U3A G9A C62G C66G]: no more than 0.5.
Regarding GUACCGGUGGCGUUAUGGUAACGCAUCUCCCUCCUAAGGACAAGAUUGCGGGUUCGAGUCACGUACGGAACG [U3A U7G A14U G25A G41C C46U C61A], the yeast fitness is 0.519.
As for GUACCGUUAGCGUGAUGGUAACGCGUCUCCCUCCUAAGGAGAAGACUGCGGGUUCGAGUCCCGUAUGGAACG [U3A G9A A14G C66U], the figure is 0.575; as for GUACCGUUGGCGUAAUGGUAACGCGUCUCCCUCCUAAGGAGAAGACUGCGGGUUCCAGUCCCGUACCGAACG [U3A G56C G67C], 0.573.
Next, GUACCGUUGGCGUAAUGGUAACGCGUCUCCCUCCUAAGGAGAAGACUGCGGAUUCGAGUCCCGUACGGAACG [U3A G52A]: 0.764.
Next, GUACCGUUGGCCUAAUGGUAACGCGUCUCCCUCCUAAGGAGAAGACUGCGGAUUCGAGUCCCGUUCGGAACG [U3A G12C G52A A65U]: no more than 0.5; GUACCGUUGGCGUAAUGGUAACGCGUCUCCCUCCUAAGGAGAAGACUGCGAGUUCGAGUCCCGUACGGAACG [U3A G51A]: 0.765; GUACCGUUGGCAUAAUGGAAACGCGUCUCCCUCCUAAGGAGAAGACUGCGGGUUCGAGUCCCGCACGGAACG [U3A G12A U19A U64C]: no more than 0.5.
With GUACCGUUGGCGUAAUGGUAACGCGUCUCCCUCCUAAGGAGAAGACUGCGGGUUCGAGUCCCCUACGGAACG [U3A G63C], the yeast fitness came out at 0.743.
Next, GUACCGUUGGCGUAAUGGUAACGCGUCUCCCUCCUAAGGAGAAGACUGCGGGUUCGAGUCCCAUACGGAACG [U3A G63A]: 0.772; GUACCGUUCGCGUAAUGGUAACGCGUCUCCGUCCUAAGGAGAAGACUGCGGGUUCGAGUCUCGUACGGAACG [U3A G9C C31G C61U]: 0.581.
Next, GUACCGUUGGCGUAAUGGUAACGCGUCUCCCUCCUAAGAAGAAGACUGCGGGUUUGAGGCCCGUACGCAACG [U3A G39A C55U U59G G68C]: no more than 0.5; GUACCGUUAGCGUCAUGGUAACGCGUCUCCCUCCUAAGGAGAAGACUGCGGGUUGGAGUCCCGUACGGAACG [U3A G9A A14C C55G]: no more than 0.5; GUACCUUUGGCCUAAUGGUAAAGCGUCUCCCUCCUAAGGAGAAGACUGCGGGUUCGAGUCCCGUACGGAACG [U3A G6U G12C C22A]: no more than 0.5.
As for GUACCGUUGGCGUAAUGGUAACGCGUCUCCCUCCUAAGGAGAAAACUGCGGGUUUGAGUCCCGUACGGAACG [U3A G44A C55U], the figure is no more than 0.5; as for GUACCGUUAGCGUAAUGGUAACGCGUCUCCCUCCUAGGGAGAAGACUGCGGGUUCGAGUCCCGUACGCGACG [U3A G9A A37G G68C A69G], no more than 0.5.
Regarding GUACCGUUGGCGUAAUGGUAACGCGUCUCCCUCCUAAGGAGAAGACUGCGGGUUCGAGUCCCGUACCGAACG [U3A G67C], the yeast fitness was found to be 0.827.
Next, GUACCGGUGGCGUUAUGGUAACGCAUCUCCCUCCUAAGGACAAGAUUGCGGGUUCGAGUCCCGUACGGAACG [U3A U7G A14U G25A G41C C46U]: no more than 0.5.
Next, GUACCGUUCGCGUAAUGGUAACGCGUCUCCCUCCUAAGGAGAAGACUGCGGGUUCGAGUCCCGUACGGAACG [U3A G9C]: 0.567; GUACCGUUAGCGUAAUGGUAACGCGUCUCCCUCCUAAGGAGAAGACUGCGGGUUCGAGUCCCGUACGGAACG [U3A G9A]: 0.977.
As for GUACCGUUGGCCUAAUGGUAACGCGUCUCCCUCCUAAGGAGAAGACUGCGGGUUCGAGUCCCGUACGGAACG [U3A G12C], the figure is 0.635; as for GUACCGUUGGCAUAAUGGUAACGCGUCUCCCUCCUAAGGAGAAGACUGCGGGUUCGAGUCCCGUACGGAACG [U3A G12A], 0.826; as for GUACCGUUGGCGUAAUGGUAACGCGUCUCCCUCCUAAAGGGAAGACUGCGGGUUCGAGUCCCGUACGGUACG [U3A G38A A40G A69U], no more than 0.5.
As to GUACCGUUAGCGUAAUGGUAACGCGUCUGCCUCCUAAGGAGAAGACUGCGGGUUCGAGUCCCGUACGGAACG [U3A G9A C29G], the yeast fitness turned out to be 0.585.
As for GUACCGUUGGCGUAAUGGUAACGCGUCUCCCUCCUAAGGAGAAAACUGCGGGUUCGAGUCCCGUACGGAACG [U3A G44A], the figure is 0.807; as for GUACCGUUGGCCUAAUGGUACCGCGUCUCCCUCCUCAGGAGAAGACUGCGGGUUCGAGUCCCGUACGGAACG [U3A G12C A21C A36C], no more than 0.5.
